Source: PubChem BioAssay
bIAP activator = bovine intestinal alkaline phosphatase activators, primary screen, biochemical, bovine IAP, CDP-star luminescence; alkaline phosphatase, intestinal [Bos taurus]; purified bovine IAP, 30 min; stronger effect = higher value; fold of DMSO-control signal, blank-subtracted; activation factor at 20 µM; hit rate 0.17% among 200,000;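 active = activation factor of 2 or more at 20 µM, a signal rise over negative controls twice the positive control's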
hIAP act = human IAP activators, primary screen, biochemical, luminescence, uHTS; AID 2524, 2010; purified human IAP, CDP-Star luminescence, 30 min; stronger effect = higher value; 1 = vehicle-only enzyme, 0 = enzyme-free background; Intestinal-type alkaline phosphatase (Homo sapiens), P09923; activation factor at 10 µM; hit rate 0.16% among 330,000;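 active = activation factor of the enzyme at least 2-fold when tested at 20 µM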
Target sequence (P09923 whole entry, looked up): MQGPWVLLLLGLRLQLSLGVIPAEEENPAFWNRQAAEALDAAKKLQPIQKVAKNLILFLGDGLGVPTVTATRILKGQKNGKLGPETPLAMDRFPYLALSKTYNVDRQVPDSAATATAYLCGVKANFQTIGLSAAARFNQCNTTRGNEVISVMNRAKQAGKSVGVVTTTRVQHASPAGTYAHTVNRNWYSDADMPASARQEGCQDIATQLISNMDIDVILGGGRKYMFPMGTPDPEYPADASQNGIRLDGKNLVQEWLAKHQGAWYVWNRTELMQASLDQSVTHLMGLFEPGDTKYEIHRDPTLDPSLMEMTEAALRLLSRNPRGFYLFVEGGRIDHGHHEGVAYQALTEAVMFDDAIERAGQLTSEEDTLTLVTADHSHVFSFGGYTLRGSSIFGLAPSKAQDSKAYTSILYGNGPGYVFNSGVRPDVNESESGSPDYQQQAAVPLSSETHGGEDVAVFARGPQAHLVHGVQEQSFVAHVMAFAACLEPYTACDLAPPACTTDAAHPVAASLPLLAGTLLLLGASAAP
hIAP block = human IAP inhibitors, primary screen, biochemical, luminescence, uHTS; inhibition, % at 10 µM; hit rate 0.12% among 330,000; Intestinal-type alkaline phosphatase (Homo sapiens), P09923; purified IAP, CDP-Star luminescence, 30 min;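 active = inhibition reaching a set limit with compound at 10 µM in the primary screen, cut at about 35% in these data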
bIAP inhibitor = bovine intestinal alkaline phosphatase inhibitors, primary screen, selectivity assay for TNAP inhibitor project, biochemical, bovine IAP, CDP-star luminescence | purified bovine IAP, 30 min | inhibition, % at 20 µM | 190,000 tested, under 10 active | AID 1019, 2008;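 active = over 50% inhibition of intestinal alkaline phosphatase at 20 µM in the single-dose screen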
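test system = bovine IAP enzyme | medium = DEA buffer 100 mM, pH 9.8, with MgCl2 1.0 mM, ZnCl2 0.02 mM | detection = luminescence | dosing = single compound dose of 20 µM, 2% DMSO final | incubation = 30 min reaction at room temperature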
mIAP block = inhibitors of mouse IAP, primary screen, biochemical, luminescence, uHTS; intestinal alkaline phosphatase [Mus musculus]; purified mouse IAP, CDP-Star luminescence, 30 min; inhibition, % at 10 µM; hit rate 0.2% among 330,000;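 active = inhibition of at least 40% at 10 µM in the primary screen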
mIAP activ = activators of mouse IAP, primary screen, biochemical, luminescence, uHTS; muIAP, CDP-Star luminescence, 30 min; stronger effect = higher value; 1 = vehicle-only enzyme signal, 0 = enzyme-free wells; activation factor at 10 µM; hit rate 0.24% among 330,000;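 active = activation factor of at least 2 at 20 µM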
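Assay system: mouse IAP enzyme; Reagent: CDP-Star chemiluminescent phosphatase substrate; Compound: DMSO-dissolved test compounds; Incubation: 30 min, room temperature; Technique: luminescence from enzymatic CDP-Star hydrolysis; Controls: DMSO-only wells and no-enzyme negative control.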
hIAP act confirm = human IAP activators, confirmation, biochemical, luminescence, single concentration, uHTS hits | shares compounds with hIAP act | purified IAP, CDP-Star luminescence, 30 min; stronger effect = lower value | activation (%Activity, negative = activation), % at 8.3 µM | hit rate 10% among 880 | AID 434926, 2010;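 active = at least twofold enzyme activation in any of six single-dose repeats, which the averaged readout prints as negative percent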
mIAP inh conf = inhibitors of mouse IAP, confirmation, biochemical, luminescence, single concentration. shares compounds with mIAP block. AID 434971, 2010. inhibition, % at 10 µM. hit rate 4.7% among 11,000. purified mouse IAP, CDP-Star luminescence, 30 min;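 active = inhibition of at least 40% at 10 µM in either of the two replicates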
Each line names hits and unclear results; the compound was inactive in the other large screens (follow-up assays come after a bar, where shown). The list is not random: actives were taken first. Their share in the collection is about 0.79%.

CC(C)C(C(=O)O)N1C(=O)/C(=C/c2cccn2C)SC1=S (stereo unspecified)	none (no result: hIAP act, hIAP block, mIAP block, mIAP activ)
O=C(Cc1coc2ccc3ccccc3c12)NCc1ccccc1	hIAP act 2 | hIAP act confirm inactive
CC(C)NC(=O)/C(C#N)=C\c1ccc(N(C)C)o1	hIAP block 35 | hIAP act confirm inactive
CC(C)c1ccc(NC(=O)NC2CCN(CC(=O)Nc3cccc4ccccc34)CC2)cc1	hIAP act 2.22, mIAP activ 4.23 | hIAP act confirm inactive | mIAP inh conf inactive
CCCC1=NN2C(=N)/C(=C\c3cc(C)n(Cc4ccccc4)c3C)C(=O)N=C2S1	none (no result: bIAP activator, bIAP inhibitor)
O=C(N/N=C/c1ccccn1)c1cc(-c2ccc3ccccc3c2)n[nH]1	hIAP act 2.2 | hIAP act confirm inactive
Cc1c(OCC(=O)N(C)c2ccccc2)ccc2c3c(c(=O)oc12)CCC3	none (no result: bIAP activator, bIAP inhibitor)
COc1cc(OC)c(OC)cc1/C=N/n1c(-c2n[nH]c3c2CCC3)n[nH]c1=S	hIAP act 2.1 (no result: bIAP activator, bIAP inhibitor) | hIAP act confirm inactive
Cc1nc(-c2ccc(S(=O)(=O)N3CCCN(CCc4ccccc4)CC3)s2)cs1	hIAP act 2.27 (no result: bIAP activator, bIAP inhibitor) | hIAP act confirm inactive
CC(C)CCN1C(=O)c2cccc3c(N)ccc(c23)C1=O	none (no result: bIAP activator, bIAP inhibitor)
O=C1CC(c2ccccc2)c2c(O)cc(O)cc2O1 (stereo unspecified)	none
O=C(NCc1ccc2c(c1)OCO2)Nc1cccc(Cl)c1	none (no result: bIAP activator, bIAP inhibitor)
COc1ccc(NC(=O)NN2CCN(C)CC2)cc1OC	none (no result: bIAP activator, bIAP inhibitor)
CCCCCC(=O)Cc1cc(O)cc2c1C(=O)Oc1cc(O)c(C(=O)O)c(CCCCC)c1O2	hIAP block 40 (no result: bIAP activator, bIAP inhibitor) | hIAP act confirm inactive
COc1ccccc1C(=O)N/N=C/c1c[nH]c2ccccc12	none (no result: bIAP activator, bIAP inhibitor)
COc1ccccc1CNC(=O)CN1C(=O)NC2(CCCc3ccccc32)C1=O (stereo unspecified)	none (no result: bIAP activator, bIAP inhibitor)
CCCCNC(=S)NNC(=O)c1ccco1	hIAP block 44 | hIAP act confirm inactive
O=C(O)c1ccc(N2C(=O)/C(=C/C=C/c3ccccc3)SC2=S)cc1	none
CN(CC(=O)NC(c1ccccc1)c1ccccc1)Cc1nc2ccccc2c(=O)[nH]1	bIAP activator 2.5, hIAP act 2.22, mIAP activ 2.09 | hIAP act confirm inactive | mIAP inh conf inactive
CC(C)c1ccc(NC(=O)c2cccc(Br)c2)cc1	hIAP act 2.4 | hIAP act confirm inactive
N#CC(C#N)=C1C=C2C=C(N3CCCCC3)CCC2CC1 (stereo unspecified)	none (no result: hIAP act, hIAP block, mIAP block, mIAP activ)
COc1cc(OC)c(OC)cc1/C=N/NC(=O)c1cc(-c2cccn2C)n[nH]1	none
O=C(NCC1CCCO1)C(=O)N/N=C/c1cc(Cl)ccc1O (stereo unspecified)	hIAP act 2 (no result: bIAP activator, bIAP inhibitor) | hIAP act confirm inactive
Cc1cccc(Oc2ccc(NC(=O)C3=CC=CN4CCS(=O)(=O)N=C34)cc2)c1	none (no result: bIAP activator, bIAP inhibitor)
O=C1/C(=C\c2cccc(O)c2O)SC(=S)N1Cc1ccccc1	hIAP block 44.8, mIAP block 41.0 (no result: bIAP activator, bIAP inhibitor) | hIAP act confirm inactive | mIAP inh conf 63.3
